tim10-1 inh: growth inhibitors of tim10-1 mutant yeast, primary screen, luminescence, uHTS. S. cerevisiae tim10-1 ts strain growth, BacTiter-Glo, 24 h. inhibition, % at 20 µM. 2.2% of 330,000 active. AID 463190, 2010;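 active means inhibition of at least 40%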;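 further: mutant grown at 25 °C; 0% = DMSO wells with yeast and 100% = wells holding no yeast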
TIM10 inh: growth inhibitors of isogenic TIM10 control yeast, primary screen, counter-screen for tim10-1 yeast inhibitor project, luminescence, uHTS | inhibition, % at 10 µM | S. cerevisiae TIM10 strain growth, BacTiter-Glo luminescence, 24 h | 1.4% of 330,000 active;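 active means inhibition of 40% or more at the single tested concentration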;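 further: wild-type TIM10 isogenic control strain grown at permissive 25 °C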
UPR XBP1 act: activators of adaptive XBP1 UPR arm, primary screen, cell-based, CHO-XBP1 luciferase reporter, luminescence, uHTS; IRE1-XBP1 UPR activation; percent of tunicamycin response, DMSO as zero; activation, % at 20 µM; 0.33% of 330,000 active;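 active means versus positive control, 20 µM dose yields 30% or more activation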;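 further: 100% = tunicamycin at 10 µg/mL and 0% = DMSO only wells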
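Signal: luciferase luminescence; Assay system: CHO-XBP1 luciferase reporter cells; Amount: one thousand reporter cells per well; Dosing: 20 µM single concentration, DMSO 1%; Benchmarks: high control tunicamycin 10 µg/mL final, low control DMSO vehicle only; Schedule: 6 h compound exposure at 37 °C, 5% CO2; Evaluation: percent activation relative to tunicamycin reference.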
tim23-1 inh: growth inhibitors of tim23-1 mutant yeast, primary screen, luminescence, uHTS | S. cerevisiae tim23-1 growth, BacTiter-Glo luminescence, 24 h | inhibition, % at 20 µM | AID 463212, 2010 | 1.3% of 330,000 active;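 active means growth inhibition of the mutant yeast at or above 50%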;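 further: temperature-sensitive mutant grown at 25 °C; plate controls were DMSO-treated mutant yeast for no effect and medium wells lacking yeast for full effect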
CHOP UPR activ: activators of apoptotic CHOP UPR arm, primary screen, cell-based, CHO-CHOP luciferase reporter, luminescence, uHTS | activation, % at 10 µM | AID 449763, 2010 | UPR activation; percent of tunicamycin response over DMSO baseline | 0.34% of 330,000 active;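 active means at 10 µM dose, activation of 40% or more, normalized to positive control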;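 further: 100% = tunicamycin at 10 µg/mL and 0% = DMSO alone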
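Assay system: CHO cells with stable CHOP pathway luciferase reporter; Buffer or medium: F12 plus 10% serum; Times: 16-18 h cell attachment, then 6 h compound exposure, 37 °C; Signal: luciferase luminescence; Read-out basis: percent activation relative to tunicamycin control; Control set: tunicamycin high control, DMSO low control.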
tim10-1 confirm: growth inhibitors of tim10-1 mutant yeast, confirmation, single concentration, luminescence, S. cerevisiae | shares compounds with tim10-1 inh | S. cerevisiae tim10-1 ts strain growth, BacTiter-Glo, 24 h | inhibition, % at 20 µM | 56% of 7,400 active | AID 463213, 2010;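 active means inhibition of yeast growth at or above a set limit in either of two repeat tests at 20 µM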;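 further: tim10-1 mutant grown at permissive 25 °C to find synthetic lethal compounds; 0% = DMSO yeast wells and 100% = medium wells without yeast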
TIM10 conf: growth inhibitors of wild-type TIM10 yeast, confirmation, counter-screen for tim10-1 synthetic lethality project, single concentration, luminescence, S. cerevisiae. shares compounds with TIM10 inh. S. cerevisiae tim10 strain growth, BacTiter-Glo luminescence, 24 h. inhibition, % at 10 µM. 63% of 4,600 active;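 active means inhibition of yeast growth at or above a set limit in either of two replicates at 10 µM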;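 further: this counterscreen used the strain with wild-type TIM10; 0% = yeast with DMSO and 100% = medium wells lacking yeast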
tim23-1 conf: tim23-1 mutant yeast growth inhibitors, confirmation, luminescence, single concentration; S. cerevisiae tim23-1 growth, BacTiter-Glo luminescence, 24 h; 83% of 4,400 active; shares compounds with tim23-1 inh; inhibition, % at 20 µM;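 active means inhibition above about 39% in either of two replicate wells at 20 µM, limit read from the data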;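 further: temperature-sensitive tim23-1 mutant grown at 25 °C; 0% = DMSO wells with yeast and 100% = medium wells without yeast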
* hit, by the source's call; x = no result given. In the library only some 3.9% were active in any assay of this set; here they are far more common.

SMILES	tim10-1 inh	TIM10 inh	UPR XBP1 act	tim23-1 inh	CHOP UPR activ	tim10-1 confirm	TIM10 conf	tim23-1 conf
OCCCNc1nc(-c2ccc(Br)cc2)nnc1-c1ccc(Cl)cc1	41.7*	11.6	-0.5	53.7*	1.3	30.9*	x	58.5*
C[C@@]12C(=O)Nc3cc(Cl)ccc3C(=O)N1[C@H]1c3ccccc3OC[C@@H]1[C@@H]2c1ccccc1	22.6	6.8	0.7	34.4	-1.0	x	x	x
Cc1ccc(Nc2cc(C)nc(-c3ccccc3)n2)cc1	42.4*	39.2	1.3	51.2*	9.7	32.9*	x	58.4*
COc1ccc(C(=O)/C=C/c2cccs2)c(OC(=O)N2CCOCC2)c1	49.6*	52.1*	-0.8	50.6*	-0.9	33.6*	39.5*	42.1*
CNCc1ccccc1Sc1cccc(O)c1	-3.1	6.4	-1.0	8.6	4.2	x	x	x
COC(=O)N/N=C/c1sc(N2CCCCC2)nc1-c1cccs1	45.4*	33.4	-1.7	53.1*	2.7	32.5*	x	47.0*
O=C(COc1ccc(Cl)cc1Cl)NC(=O)NC1CCCC1	35.3	12.1	8.0	49.4	2.8	x	x	x
Cc1ccc(-c2cc(C(=O)N3CCN(c4ncccn4)CC3)c3ccccc3n2)cc1	45.4*	44.5*	7.1	30.1	5.8	22.3	11.2	x
COc1ccc(C(=O)/C=C/C(=O)N(CC(=O)NC2CCCCC2)CC2CCCO2)c(O)c1 (stereo not drawn)	46.5*	48.7*	-14.4	50.7*	4.0	56.4*	51.9*	60.2*
Cc1nc2cc(OCc3cc(C(=O)NC(C)c4cnn(C)c4)no3)ccc2s1 (stereo not drawn)	3.3	4.2	-3.7	4.0	4.1	x	x	x
O=C(COC(=O)C1CCN(c2ccc(C(F)(F)F)cn2)CC1)Nc1ccc(Cl)cc1	43.3*	18.8	-0.5	55.8*	2.0	46.1*	x	59.6*
O=C(Nc1ccc(OC(F)F)c(Cl)c1)c1cccc(OC(F)F)c1	70.7*	62.7*	5.1	71.3*	2.5	62.8*	59.2*	75.7*
CC(NC(=O)c1ccc([N+](=O)[O-])o1)C1CC2CCC1C2 (stereo not drawn)	74.9*	62.6*	0.1	62.4*	0.5	79.0*	68.1*	48.2*
Cc1ccc(C2CC(c3cccs3)=NN2C(=O)CSC2=NN3CCCC(=O)N=C3S2)cc1 (stereo not drawn)	50.5*	44.5*	-3.0	56.8*	0.2	43.8*	39.9*	60.0*
COc1ccccc1C(C[N+](=O)[O-])c1c(N)n(C)c(=O)n(C)c1=O (stereo not drawn)	57.5*	55.1*	-6.9	81.6*	29.0	61.2*	64.3*	84.0*
O=C(CN1C(=O)NC2(CCCC2)C1=O)NNC(=O)c1ccc(Br)cc1	-26.0	-2.5	-1.8	-10.1	-0.6	x	x	x
Cc1ccc(-c2ccc(=O)n(CC(=O)N3CCN(c4cccc(C)c4)C(C)C3)n2)cc1 (stereo not drawn)	33.6	17.4	-1.0	36.6	-0.4	x	x	x
O=C(O)CN1C(=O)/C(=C/c2ccccc2Br)Oc2ccccc21	-0.3	6.1	-9.8	10.8	2.9	x	x	x
COc1ccc(C(=O)/C(=C/c2cccs2)c2nc3ccccc3o2)cc1	49.5*	43.3*	-1.6	52.6*	1.4	41.9*	-15.0	54.2*
COC(=O)C1=C(C(=O)OC)C(c2ccc(OC)c(OC)c2)c2sc(=O)[nH]c2S1 (stereo not drawn)	28.3	-1.2	-0.3	22.4	-1.1	x	x	x
Clc1ncnc2scc(-c3ccc(Br)cc3)c12	40.0	5.3	4.0	50.1*	0.4	24.5	x	51.8*
O=C1/C(=C\c2ccncc2)SC(=S)N1C1CCCCC1	43.5*	27.3	-1.1	51.7*	-0.4	22.9	x	42.2*
C/C(=N\NC(=S)NC1CCCCC1)c1ccc(OC(F)F)cc1OC(F)F	38.1	22.9	-1.4	25.2	1.9	x	x	x
CCNc1nnc(SCC(=O)NC2CCCCCC2)s1	15.1	9.9	2.4	24.6	-0.9	x	x	x
O=C(COc1ccc(Cl)cc1Br)NC(=O)NC1CCCC1	51.1*	14.6	2.9	51.7*	8.0	38.5*	x	62.8*
SMILES	tim10-1 inh	TIM10 inh	UPR XBP1 act	tim23-1 inh	CHOP UPR activ	tim10-1 confirm	TIM10 conf	tim23-1 conf
Clc1ccc(N=c2ssnc2Cl)nc1	56.7*	85.2*	12.6	62.1*	6.6	76.8*	47.5*	89.9*
COc1cc(C(=O)OCc2csc(CC(=O)Nc3ccccc3C)n2)ccc1OCC(C)C	21.8	7.8	-1.3	11.6	0.2	x	x	x
CS/C(N)=N/N=C/c1cc(Br)cc(Br)c1O	47.3*	71.3*	3.9	75.8*	3.3	61.4*	61.2*	78.6*
O=C(CC1NC(=O)NC1=O)Nc1ccc(Cl)cc1 (stereo not drawn)	-8.6	-6.8	2.1	3.4	1.9	x	x	x
Cc1ccc(C(=O)Nc2ncc(Cc3ccccc3)s2)o1	53.3*	48.8*	-0.9	57.1*	-1.2	49.5*	50.5*	53.9*
COc1ccc(-c2ccc(C(c3c(C)[nH][nH]c3=O)c3c(C)[nH][nH]c3=O)o2)c([N+](=O)[O-])c1	11.5	10.2	-1.7	30.7	1.6	x	x	x
O=Cc1cn(-c2ccccc2)nc1-c1ccc2c(c1)OCCO2	52.6*	47.2*	-0.9	72.4*	4.3	58.5*	62.0*	78.2*
CCOC(=O)N1CCN(C(=O)COC(=O)CN(C)S(=O)(=O)c2ccc(NC(C)=O)cc2)CC1	-3.2	-0.6	-0.7	4.2	2.0	x	x	x
CCOCC(=O)Nc1cc(C(=O)Nc2cc(C)cc(C)c2)ccc1Cl	1.8	5.1	-0.6	2.8	4.2	x	x	x
COc1ccc(/C=C/C(=O)c2cc(Cl)ccc2O)c(OC)c1	18.6	22.5	3.6	32.0	4.8	x	x	x
CCOc1ccc(-n2cc(-c3ccccc3)c3c(=S)nc[nH]c32)cc1	70.3*	45.0*	-0.7	64.2*	0.9	32.8*	46.9*	33.8

Bioassay records as filed in PubChem.
